# Source: PubChem BioAssay (several laboratories)
# Compounds with a hit are over-represented: about 2.5% of the library has one in this group of screens.
# PG9 Ab binder = binders of HIV-1 gp120 antibody PG9, primary screen, biochemical, TR-FRET. HIV-1 gp120 / PG9 antibody interaction. TR-FRET gp120-PG9 antibody binding. inhibition, % at 6.7 µM. hit rate 0.43% among 360,000. AID 624416, 2012; in the data active = inhibition above about 8.5%
# MC4R ag barr = MC4R agonists recruiting beta-arrestin, primary screen, cell-based, luminescence, agonist arm of biased-ligand search. U2OS MC4R beta-arrestin complementation; percent of melanotan II response, DMSO zero. activation, % at 8.9 µM. hit rate 0.98% among 360,000. AID 540308, 2011;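 active = activation above a per-plate cutoff, the mean activation of sample wells on that plate plus 3 SD, cut at about 8% in these data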
# MC4R antag cAMP = MC4R antagonists of cAMP signaling, primary screen, cell-based, TR-FRET, antagonist arm of biased-ligand search; inhibition, % at 6.5 µM; hit rate 0.48% among 360,000; Melanocortin receptor 4 (Homo sapiens), P32245; MC4R-expressing cells, MTII-stimulated cAMP, LANCE TR-FRET;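 active = inhibition above its plate's cutoff, the mean of tested wells on that plate plus 3 SD, cut at about 29% in these data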;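 note: 0% = Melanotan II alone and 100% = Melanotan II plus saturating MCL0020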
#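 Assay system: U2OS-MC4R stable cell line; Also added: Melanotan II; Technique: Eu-cAMP/anti-cAMP TR-FRET, emission 671 nm; Times: 30-min compound, 1-h challenge, 1-h detection, room temperature.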
# Rev-erbA mod = modulators of Rev-erb alpha DNA binding, primary screen, biochemical, FITC-DNA, fluorescence polarization, uHTS; activity, % at 10 µM; hit rate 0.79% among 370,000; Rev-erbα–FITC-DNA binding, 90 min;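 active = activity above about 14%, limit read from the data; passing the limit was not always enough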;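 note: 0% = DMSO wells with 35 nM protein and 100% = DMSO wells with 750 nM protein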
# NTR1 ag = agonists of human NTR1, primary screen, imaging, U2OS cells, beta-arrestin-GFP, high content. hit rate 0.17% among 330,000. NTR1-U2OS beta-arrestin-GFP spot imaging, agonist mode. activation, % at 20 µM;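 active = activation at or above 40% of the spot to cytoplasm intensity ratio, with at least 20 cells analyzed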;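 note: 0% = DMSO without peptide and 100% = 100 nM NTR1 peptide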
# Target sequence (P30989 whole entry, looked up): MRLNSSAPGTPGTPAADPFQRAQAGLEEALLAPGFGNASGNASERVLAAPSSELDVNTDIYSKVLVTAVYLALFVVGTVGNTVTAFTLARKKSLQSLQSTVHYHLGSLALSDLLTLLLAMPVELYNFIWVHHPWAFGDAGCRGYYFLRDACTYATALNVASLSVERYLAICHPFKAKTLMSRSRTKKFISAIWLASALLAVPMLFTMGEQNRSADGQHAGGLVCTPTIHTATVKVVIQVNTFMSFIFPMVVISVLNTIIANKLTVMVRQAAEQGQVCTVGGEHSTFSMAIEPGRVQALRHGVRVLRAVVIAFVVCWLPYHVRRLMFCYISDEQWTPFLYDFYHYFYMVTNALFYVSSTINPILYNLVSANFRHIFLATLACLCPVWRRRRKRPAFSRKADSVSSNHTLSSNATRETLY
# * = called active by the depositor; x = no result shown.
SMILES,PG9 Ab binder,MC4R ag barr,MC4R antag cAMP,Rev-erbA mod,NTR1 ag
CCCn1c(=O)[nH]c(=O)c2c1nc(-c1ccc(OC(F)(F)C(F)C(F)(F)F)cc1)n2CCOC (stereo unspecified),-1.6,10.0*,9.7,0.8,7.5
COC(=O)c1ccc2nc(-c3cccc(Cl)c3)c(Cc3ccccc3C(F)(F)F)n2c1,-0.8,x,x,2.1,x
O=C(OCn1ncc(Cl)c(Cl)c1=O)c1ccc(C(F)(F)F)cc1,0.8,1.5,32.6*,-2.6,-1.7
Cc1ccc(/C=N/NS(=O)(=O)c2ccc([N+](=O)[O-])cc2)o1,-0.5,-0.1,0.4,-3.9,-0.8
O=C(OCc1ccccc1)[C@H](Cc1ccccc1)NC(=O)[C@@H]1CC=C[C@@H]2CCN(Cc3ccccc3)C(=O)[C@@H]21,x,x,x,0.1,x
Cc1ccc(NC(=O)c2ccc(Cl)c(N3C(=O)C=CC3=O)c2)cc1,0.4,-0.7,55.0*,4.0,18.9
COc1ccc(OC)c(C(=O)CSc2nnc(SCc3cccc4ccccc34)s2)c1,x,x,x,-4.6,x
COC(=O)c1nn(-c2cccc(C)c2)c2nnc(Cc3ccc(C)cc3)c(=O)n12,0.0,-0.4,11.3,-3.8,3.7
Cn1cccc1C(=O)N1CCN(S(=O)(=O)c2ccc(C(C)(C)C)cc2)CC1,x,x,x,2.7,x
CCOc1ccccc1NC(=S)N1CCC(NC(=O)NC23CC4CC(CC(C4)C2)C3)CC1,-1.1,-0.4,0.3,-2.0,0.6
O=C(O)[C@H]1O[C@H](O)[C@H](O)[C@@H](O)[C@@H]1O,x,x,x,-4.2,x
O=[N+]([O-])c1cnc(Sc2ccncn2)s1,-3.7,-4.0,35.3*,-0.9,8.9
COc1ccc(/C=N/NC(=O)COc2ccc(Cl)cc2Cl)cc1Cn1nc(C)cc1C,-2.6,18.4*,-2.8,-5.2,-0.2
COc1cccc(-c2csc(N3CCN(CC(=O)NNC(=O)c4ccc(Cl)cc4)CC3)n2)c1,-0.5,8.8*,0.4,-2.0,1.0
CCOC(=O)N1CCc2c(sc3c2C(=O)NC(c2ccccc2)N3)C1 (stereo unspecified),x,9.0*,10.7,x,3.1
CCOC(=O)C1=C(C)N2C(=C(C#N)[C@@H]1c1ccc(C(=O)OC)cc1)SC[C@@]2(O)C(C)(C)C,1.8,0.5,32.9*,6.5,13.0
O=S(=O)(Nc1nc2ccccc2nc1Nc1cccc(S(=O)(=O)N2CCCCC2)c1)c1ccccc1,1.9,8.5*,13.2,0.7,20.6
CCN(CC(=O)Nc1ccc(NC(C)=O)cc1)C(=O)/C=C/c1cn(-c2ccccc2)nc1-c1ccc(F)cc1,-0.9,8.4*,0.6,3.9,13.8
O=C(CCN1C(=O)/C(=C/c2ccccc2)SC1=S)NNC(=O)c1cccnc1,0.3,8.8*,-3.1,-1.5,0.4
Cc1sc(NC(=O)CSc2nnc3scc(-c4ccccc4)n23)c(C#N)c1C,0.9,15.7*,6.3,-11.0,5.9
O=C(NCCN1CCN(c2ccccc2)CC1)Nc1ccc(Cl)cc1,0.6,9.2*,4.9,0.2,1.1
CCOC(=O)C1=C(C(=O)OCC)C2N(Cc3ccc(Br)cc3)c3ccccc3[C@@]23C[C@@H](C(=O)OC)N(S(=O)(=O)c2ccc(Br)cc2)C3=N1 (stereo partly specified),-2.8,x,x,2.0,x
CCOc1ccc(CNC(=O)CCCc2cn(C)c3ccccc23)cc1,-0.6,1.8,9.1,2.4,-0.5
COc1ccc(CN[C@@H]2CC[C@@]34CCCN3C(=O)CCC[C@H]4C2)cc1OC,x,x,x,-5.4,x
O=C1NC(c2ccccc2)=C(c2nc3ccccc3s2)C(c2ccc(O)cc2)N1 (stereo unspecified),x,63.1*,18.2,x,10.6
SMILES,PG9 Ab binder,MC4R ag barr,MC4R antag cAMP,Rev-erbA mod,NTR1 ag
COc1cccc(NC(=O)CSc2nc(C3CC3)nc3ccccc23)c1,0.4,4.5,10.2,-7.1,3.9
O=C(CCl)N=c1sccn1Cc1ccccc1Cl,-1.9,24.1*,8.2,-5.2,14.5
COC(=O)[C@]12C[C@H](CC(=O)NCC3CCCCC3)C(=O)N(Cc3cccc4ccccc34)C1=C[C@H](C1CCCC1)O[C@@H]2C,x,x,x,3.9,x
CCOC(=O)Cn1cc(CN2C(C(=O)OC)CN(C3CCCC3)CCS2(=O)=O)nn1 (stereo unspecified),x,x,x,6.6,x
COc1ccc(/C=C/C(=O)NC(=S)Nc2ccccc2)cc1OC,-2.3,9.1*,15.9,6.5,0.9
O=C(N[C@@H](Cc1cccnc1)C(=O)N1CCC[C@H]1C(=O)NC1CCCC1)C1CC1,-0.8,x,x,-3.7,x
CN1C2=C(C#N)C(c3ccccc3)(C(F)(F)F)NC(=O)N2c2ccccc21 (stereo unspecified),1.6,-0.1,-42.7,5.4,1.2
Cc1ccc(C)c(OCCC(=O)OCC(=O)Nc2ccc(Cl)cn2)c1,3.5,9.5*,3.5,0.2,0.1
O=C(Nc1nnc(-c2ccccc2)s1)c1ccccc1F,-0.4,0.7,-4.3,-3.0,-2.7
CCn1c(SCC(=O)Nc2ccccc2OC)nc2ccccc2c1=O,-2.5,-1.1,-21.9,-0.7,0.3
NC(CCc1ccccc1)c1csc(NC(=O)Nc2cccc(C(F)(F)F)c2)n1 (stereo unspecified),-0.1,8.8*,11.3,2.6,x
O=C(COC(=O)c1cc(C(F)(F)F)cc(C(F)(F)F)c1)NCc1ccc(Cl)cc1,-1.1,8.7*,-0.8,-2.6,3.9
COc1cccc(/C=N/NC(=O)CNC(=O)/C=C\c2ccccc2)c1O,-3.3,-1.6,-1.3,1.7,61.9*
COc1ccccc1N1CCN(N=Cc2ccccc2Br)CC1,x,x,x,-0.9,x
COC(=O)c1cc(NC(=O)Nc2cccc(Cl)c2)ccc1Cl,0.8,2.4,-1.9,-4.0,37.3
C=CCOc1ccccc1CN(C(=O)CCl)c1ccc2c(c1)OCO2,-2.4,15.3*,9.3,-3.5,3.5
COc1ccccc1N(C)S(=O)(=O)c1ccc(C(=O)OCC(=O)N(C)c2ccccc2)cc1,-0.3,-2.7,4.3,-10.8,4.8
O=C(Nc1cccc([N+](=O)[O-])c1)C1C2CC/C=C\CCC21 (stereo unspecified),0.9,8.9*,7.2,-4.7,-1.0
C#CCOCCOCCOCCNc1nc(N2CCN(C(=O)CCCCCCCCCCNC(=O)Cn3cc(C[C@@H](C)O)nn3)CC2)nc(N2CCN(C(=O)CCCCCCCCCCNC(=O)[C@H](CCCCN)n3cc(C[C@@H](C)CC)nn3)CC2)n1,x,1.2,31.8*,x,9.4
COC(=O)C1=C(C)N(C)C(=NCc2ccc(OC)cc2)NC1c1cccc(C(F)(F)F)c1 (stereo unspecified),-1.9,x,x,7.1,x
C#CCOCCOCCOCCNc1nc(N2CCN(C(=O)CCCCCCCCCCNC(=O)[C@@H](CCSC)n3cc(CCO)nn3)CC2)nc(N2CCN(C(=O)CCCCCCCCCCNC(=O)[C@H]([C@@H](C)CC)n3cc(CCCCN=C(N)N)nn3)CC2)n1,x,1.7,40.8*,x,10.7
